Results gathered from unrelated publications.
Compare with care: the assays were run in different laboratories.
Target: Serine/threonine-protein kinase pim-2 (PIM2, Homo sapiens, UniProt Q9P1W9)

Cc1nn(C)cc1-c1nc2c(N3CCN(Cc4ccc(Cl)cc4)CC3)c(Cl)cnc2[nH]1
remaining binding (binding, competition with immobilised ligand; 1 µM): 100%

Cn1cc(-c2cccc(N3CCc4c(sc5c4CC(C)(C)C5)C3=O)c2CO)cc(Nc2ccncn2)c1=O
inhibition (enzyme activity, inhibitor; 1 µM): 1%

COc1ncccc1-c1cnn2ccc(N3CCN(C(=O)OC(C)C)CC3)nc12
remaining binding (binding, competition with immobilised ligand; 1 µM): 100%

O=c1[nH]c2ccccc2n1C1CCN(Cc2ccc(-c3[nH]c4cc5ncnc5cc4nc3-c3ccccc3)cc2)CC1
remaining signal (cell-free assay; 0.5 µM): 111%

Cn1cc(-c2cc(F)cc(N3CCn4c(cc5c4CCCC5)C3=O)c2CO)cc(Nc2ccc(N3CCN(C4COC4)CC3)cn2)c1=O
inhibition (enzyme activity, inhibitor; 0.1 µM): -1%

C#Cc1n[nH]c2c(-c3cn([C@@H](C)c4ccccc4)c(=O)[nH]c3=O)cc(F)cc12
inhibition (enzyme activity, inhibitor; 0.1 µM): 3.2%

COc1cc(Nc2ncc(F)c(Nc3ccc4c(n3)NC(=O)C(C)(C)O4)n2)cc(OC)c1OC
inhibition (binding, competition with immobilised ligand; 10 µM): 0%

CC(C)(C)c1cc(C=C(C#N)C#N)cc(Br)c1O
remaining activity (enzyme activity, inhibitor; 0.5 µM): 115%

Cn1cncc1[C@](O)(COc1ccc(C#N)cc1-c1ccc(OC(F)(F)F)cc1)c1ccc(C#N)cc1
remaining binding (cell-free assay, competition with immobilised ligand; 1 µM): 84%

C#Cc1n[nH]c2c(-c3cn(C(C)c4ccccn4)c(=O)[nH]c3=O)cc(F)cc12 (stereo not drawn)
inhibition (enzyme activity, inhibitor; 1 µM): -1.5%

Nc1ncc(-c2nc(N3CCOCC3)nc(N3CCOCC3)n2)c(C(F)F)n1
remaining binding (binding, competition with immobilised ligand; 10 µM): 92%

N#CC1(c2ccccn2)CCN(Cc2cc(C(=O)O)c(=O)n3ccccc23)CC1
remaining binding (cell-free assay, competition with immobilised ligand; 1 µM): 100%
